Results taken from publication PMC3966939 (Stroke; a journal of cerebral circulation, 2014).

Assays:
[1] = tested on: rat model of embolic middle cerebral artery occlusion (MCAO); assay: Incidence of gross hemorrhage on H&E stained coronal sections; assay type: in vivo; conditions: treatment started 4h after MCAO; H&E sections 7 days after MCAO
Procedure, shortened: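 In embolic-MCAO male Wistar rats, treatment began 1 or 4 h after occlusion. The peptide was given at 0.8 mg/kg/day (IA for 2 h, then SC pump for 3 days), with or without IV tPA 10 mg/kg at 4 h. Rats were killed at day 7. Seven H&E coronal sections per animal were scored for blood visible to the unaided eye, expressed as group percentage. Fisher exact test was applied.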

TGF-β1 = assay: Immunohistochemistry: TGF-β1 immunoreactive vessels; assay type: in vivo, rat; conditions: treatment 4h after MCAO, 24h; compared to the saline treatment
Procedure, shortened: (§1)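 Embolic-MCAO male Wistar rats were treated 4 h after stroke onset with one of three regimens: IV tPA (10 mg/kg) alone, tPA plus peptide (0.8 mg/kg/day, IA then SC pump), or saline (n=4–6). Rats were killed 24 h after treatment began. Frozen 8 μm coronal sections (bregma −0.4 to −1.4 mm) were immunostained, and immunoreactive vessels in ischemic brain were counted. One-way ANOVA with Hochberg adjustment was used.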

p-Smad2/3 = assay: Immunohistochemistry: p-Smads2/3 immunoreactive vessels; assay type: in vivo, rat; conditions: treatment 4h after MCAO, 24h; compared to the saline treatment
Procedure, shortened: as §1

[2] = tested on: rat model of embolic middle cerebral artery occlusion (MCAO); assay: MRI measurement of ischemic lesion; assay type: in vivo; conditions: treatment started 4h after MCAO; MRI at 1, 72 and 144 h after MCAO; n=10/group
Procedure, shortened: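 Rats received IV tPA (10 mg/kg) alone or tPA plus peptide, starting 4 h after embolic MCAO. Imaging was done on a 7 T scanner with T2-weighted and diffusion-weighted images at 1, 72 and 144 h. Ischemic area was taken from the T2 map using a threshold of two SD above the contralateral hemisphere. Groups were compared by one-way ANOVA.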

NF-κB (p65) = assay: Immunohistochemistry: p65 immunoreactive vessels; assay type: in vivo, rat; conditions: treatment 4h after MCAO, 24h; ipsilateral hemisphere
Procedure, shortened: as §1

PAI-1 = assay: Immunohistochemistry: PAI-1 immunoreactive vessels; assay type: in vivo, rat; conditions: treatment 4h after MCAO, 24h; double immunostaining
Procedure, shortened: as §1

tissue plasminogen activator [tPA]
incidence of gross hemorrhage [1]: 38%
density of TGF-β1 immunoreactive vessels (TGF-β1): failed to reduce the densities
density of p-Smads2/3 immunoreactive vessels (p-Smad2/3): failed to reduce the densities
ischemic lesion by MRI (T2) [2]: increased over 144h
p65 immunoreactive vessels (NF-κB (p65)): augmented
PAI-1 immunoreactive vessel density (PAI-1): further increased
